Results as given in PMC7126328 (Bioorganic & Medicinal Chemistry, 2013).
“And” between values parts separate entries of the source, which are not always exact repeats. Equal entries are not always repeated.

What was measured:
E. coli/pRAC-gfp [1] = conditions: for Toxic and mutagenic effects on indicator cells E. coli/pRAC-gfp (in words): 150 μM; for The value of the fluorescence of GFP synthesized in biosensor cells, Biosensor E. coli/pRAC-gfp: 150 μM compound in culture medium, 1.5 h
MDCK cells = conditions: 48 h, MTT
E. coli/pRAC-gfp [2] = assay: microbe, parasite or virus in culture; conditions: Escherichia coli, read-out: Inhibition/induction of the synthesis of the reporter protein GFP, E. coli/pRAC-gfp
E. coli/pET36b-gfp [3] = conditions: for Toxic and mutagenic effects on indicator cells E. coli/pET36b-gfp (in words): 150 μM; for The value of the fluorescence of GFP synthesized in biosensor cells, Biosensor E. coli/pET36b-gfp: 150 μM compound in culture medium, IPTG 1 mM
[4] = MTT cell viability assay, MT-4; type: cell-based; conditions: human, MT-4 cells
Summary of the method: (§1)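 Test compound, dissolved in DMSO, was added and cells were cultured for 72 h (37 °C, 5% CO2), three wells per concentration, with untreated cells as control. Then 1% MTT was added for 4 h, DMSO added and mixed 15 min, and OD read at 570 nm.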

E. coli/pET36b-gfp [5] = assay: microbe, parasite or virus in culture; conditions: Escherichia coli, read-out: Inhibition/induction of the synthesis of the reporter protein GFP, E. coli/pET36b-gfp
[6] = MTT cell viability assay, U-937; type: cell-based; conditions: human, U-937 cells (monocytes)
Summary of the method: as §1

The value of the fluorescence of GFP synthesized in biosensor cells, Biosensor E. coli/pRAC-gfp (E. coli/pRAC-gfp [1])	The value of the fluorescence of GFP synthesized in biosensor cells, Biosensor E. coli/pET36b-gfp (E. coli/pET36b-gfp [3])	SMILES	Toxic and mutagenic effects on indicator cells E. coli/pRAC-gfp (in words) (E. coli/pRAC-gfp [1])	CTD50, cytotoxic concentration; the concentration leading to 50% death of cells (MDCK cells)	inhibition at 150 µM (E. coli/pRAC-gfp [2])	Toxic and mutagenic effects on indicator cells E. coli/pET36b-gfp (in words) (E. coli/pET36b-gfp [3])	IC50 at 72 h [4]	inhibition at 150 µM (E. coli/pET36b-gfp [5])	IC50 at 72 h [6]
176.9 ± 16.9 conventional units	547.9 ± 40.8 conventional units	CC[N+](CC)(CC)CC/N=C1\C[C@H]2CC[C@]1(C)C2(C)C [Compound 4b, N,N,N-Triethyl-2-((E)-((1R,4R)-1,7,7-trimethylbicyclo[2.2.1]heptan-2-ylidene)amino)ethanaminium bromide]	neither toxic nor mutagenic effects	–	< 20%	neither toxic nor mutagenic effects	> 100 µM	< 20%	> 100 µM
–	–	CC[N+](CC)(CCCCCCCC[N+](CC)(CC)CC/N=C1\C[C@H]2CC[C@]1(C)C2(C)C)CC/N=C1\C[C@H]2CC[C@]1(C)C2(C)C [Compound 3c, N^1,N^1,N^8,N^8-Tetraethyl-N^1,N^8-bis(2-((E)-((1R,4R)-1,7,7-trimethylbicyclo[2.2.1]heptan-2-ylideneamino)ethyl)octane-1,8-diaminium bromide]	–	–	–	–	69.8 ± 2.7 µM	–	67.2 ± 5.9 µM
168.9 ± 13.5 conventional units	546.9 ± 65.6 conventional units	CC[N+](CC)(CCCCC[N+](CC)(CC)CC/N=C1\C[C@H]2CC[C@]1(C)C2(C)C)CC/N=C1\C[C@H]2CC[C@]1(C)C2(C)C [Compound 3a, N^1,N^1,N^5,N^5-Tetraethyl-N^1,N^5-bis(2-((E)-((1R,4R)-1,7,7-trimethylbicyclo[2.2.1]heptan-2-ylidene)amino)ethyl)pentane-1,5-diaminium bromide]	neither toxic nor mutagenic effects	–	< 20%	neither toxic nor mutagenic effects	57.5 ± 3.8 µM	< 20%	95.8 ± 5.6 µM
95.9 ± 4.3 conventional units	172.3 ± 6.2 conventional units	CC[N+](CC)(CCCCCCCCC[N+](CC)(CC)CC/N=C1\C[C@H]2CC[C@]1(C)C2(C)C)CC/N=C1\C[C@H]2CC[C@]1(C)C2(C)C [Compound 3d, N^1,N^1,N^9,N^9-Tetraethyl-N^1,N^9-bis(2-((E)-((1R,4R)-1,7,7-trimethylbicyclo[2.2.1]heptan-2-ylidene)amino)ethyl)nonane-1,9-diaminium bromide]	highly toxic	–	–	highly toxic	66 ± 5.3 µM	–	58.6 ± 3.4 µM
49.3 ± 2.1 conventional units	51.3 ± 4.6 conventional units	CC[N+](CC)(CCCCCCCCCCCC[N+](CC)(CC)CC/N=C1\C[C@H]2CC[C@]1(C)C2(C)C)CC/N=C1\C[C@H]2CC[C@]1(C)C2(C)C [Compound 3f, N^1,N^1,N^12,N^12-Tetraethyl-N^1,N^12-bis(2-((E)-((1R,4R)-1,7,7-trimethylbicyclo[2.2.1]heptan-2-ylidene)amino)ethyl)dodecane-1,12-diaminium bromide]	highly toxic	–	–	highly toxic	40.4 ± 3.9 µM	–	15.9 ± 1.1 µM
189.21 ± 17.7 conventional units	535.72 ± 307 conventional units	CC[N+](C)(CC)CC/N=C1\C[C@H]2CC[C@]1(C)C2(C)C [Compound 4a, N,N-Diethyl-N-methyl-2-((E)-((1R,4R)-1,7,7-trimethylbicyclo[2.2.1]heptan-2-ylidene)amino)ethanaminium iodide]	–	–	< 20%	–	> 100 µM	< 20%	58.6 ± 4.6 µM
171.4 ± 14.5 conventional units	512.7 ± 32.4 conventional units	CCN(CC)CC/N=C1\C[C@H]2CC[C@]1(C)C2(C)C [Compound 2, (E)-N^1,N^1-Diethyl-N^2-((1R,4R)-1,7,7-trimethylbicyclo[2.2.1]heptan-2-ylidene)ethane-1,2-diamine]	neither toxic nor mutagenic effects	–	< 20%	neither toxic nor mutagenic effects	–	< 20%	–
170.87 ± 8.9 conventional units	466.46 ± 4.1 conventional units	CC[N+](CC)(CC/N=C1\C[C@H]2CC[C@]1(C)C2(C)C)Cc1ccc(C[N+](CC)(CC)CC/N=C2\C[C@H]3CC[C@]2(C)C3(C)C)cc1 [Compound 3g, (R,R,E)-N,N′-(1,4-Phenylenebis(methylene))bis(N,N-diethyl-2-((E)-((1R,4R)-1,7,7-trimethylbicyclo[2.2.1]heptan-2-ylidene)amino)ethanaminium) bromide]	neither toxic nor mutagenic effects	–	< 20%	neither toxic nor mutagenic effects	40.5 ± 3 µM	< 20%	54.9 ± 2.6 µM
56.9 ± 3.1 conventional units	110.7 ± 7.2 conventional units	CC[N+](CC)(CCCCCCCCCC[N+](CC)(CC)CC/N=C1\C[C@H]2CC[C@]1(C)C2(C)C)CC/N=C1\C[C@H]2CC[C@]1(C)C2(C)C [Compound 3e, N^1,N^1,N^10,N^10-Tetraethyl-N^1,N^10-bis(2-((E)-((1R,4R)-1,7,7-trimethylbicyclo[2.2.1]heptan-2-ylidene)amino)ethyl)decane-1,10-diaminium bromide]	highly toxic	–	–	highly toxic	66.1 ± 4.4 µM	–	53.6 ± 2.2 µM

SMILES	The value of the fluorescence of GFP synthesized in biosensor cells, Biosensor E. coli/pRAC-gfp (E. coli/pRAC-gfp [1])	The value of the fluorescence of GFP synthesized in biosensor cells, Biosensor E. coli/pET36b-gfp (E. coli/pET36b-gfp [3])	Toxic and mutagenic effects on indicator cells E. coli/pRAC-gfp (in words) (E. coli/pRAC-gfp [1])	CTD50, cytotoxic concentration; the concentration leading to 50% death of cells (MDCK cells)	inhibition at 150 µM (E. coli/pRAC-gfp [2])	Toxic and mutagenic effects on indicator cells E. coli/pET36b-gfp (in words) (E. coli/pET36b-gfp [3])	IC50 at 72 h [4]	inhibition at 150 µM (E. coli/pET36b-gfp [5])	IC50 at 72 h [6]
CC[N+](CC)(CCCCCC[N+](CC)(CC)CC/N=C1\C[C@H]2CC[C@]1(C)C2(C)C)CC/N=C1\C[C@H]2CC[C@]1(C)C2(C)C [Compound 3b, N^1,N^1,N^6,N^6-Tetraethyl-N^1,N^6-bis(2-((E)-((1R,4R)-1,7,7-trimethylbicyclo[2.2.1]heptan-2-ylidene)amino)ethyl)hexane-1,6-diaminium bromide]	186.2 ± 22.9 conventional units	495.5 ± 15.2 conventional units	neither toxic nor mutagenic effects	1712 µM and 1712.3 ± 169.8 µM	< 20%	neither toxic nor mutagenic effects	48.3 ± 3.2 µM	< 20%	–
CC[N+](CC)(CCCCCCCC[N+](CC)(CC)CC/N=C1\C[C@H]2CC[C@]1(C)C2(C)C)CC/N=C1\C[C@H]2CC[C@]1(C)C2(C)C [Compound 3c]	81.7 ± 3.6 conventional units	165.5 ± 8.1 conventional units	highly toxic	552.5 ± 49.1 µM	–	highly toxic	–	–	–
